Data: PMC6598675 (Science signaling, 2019)
Where “and” joins values, the source holds several entries; their conditions need not be identical. Equal entries are not always repeated. Entries after “also recorded” stand apart in the source; their conditions may differ.

Key:
[1] = test system: AND TCR; experiment: Single-molecule TIRF imaging of pMHC-TCR binding events; parameters: species or system mouse; details: for pMHC-TCR binding / mobility under T cell (in words): 37°C, single-molecule TIRF
Method in brief: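 Atto647N-peptide-MHC binding under live T cells was imaged at 37°C by single-molecule TIRF, either at 2.5 mW/cm2 with 20 ms exposures or at 0.1 mW/cm2 with 500 ms exposures. Single-step unbinding was confirmed by Bayesian change-point detection. Dwell-time distributions (>3000 trajectories, ≥25 cells) were fitted to a single exponential and corrected for photobleaching using bilayer pMHC imaged under identical conditions. Bound fraction was normalised to RICM contact area.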

[2] = test system: primary mouse T cells (AND TCR transgenic), NFAT; experiment: NFAT nuclear translocation of AND TCR T cells on pMHC supported bilayers; format: cell-based; details: for agonist strength (in words): AND TCR
Method in brief: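 Primary AND TCR-transgenic mouse T cells were retrovirally spinfected with NFAT-GFP (polybrene 4 μg/ml, days 3–4 post-activation) and sorted; most runs used NFAT-mCherry. Cells were added at 37°C onto Ni-chelating supported bilayers carrying His-tagged ICAM-1 (100–200 μm−2) and peptide-loaded MHC (0.1–2 μm−2). Landing was scored by RICM. NFAT activation was the nuclear/cytosolic intensity ratio. Threshold was the density near half-maximal response, with >30 cells per condition over five experiments.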

[3] = test system: AND TCR T cells; format: cell-based, mouse
Method in brief: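 For each T cell, binding events and total dwell time were counted from RICM landing to first NFAT translocation. Counts were corrected for undetected prebleached events and for short events (0.8 s up to the time-lapse interval). Costimulation used His10-tagged recombinant murine CD80 ectodomain on the bilayer at 100–300 molecules/μm2. There were 7–15 cells per condition from three to seven experiments.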

[4] = test system: AND TCR T cells; format: cell-based, mouse; remark: listed apart in the source
[5] = test system: AND TCR; experiment: Calculated probability of long-dwelling pMHC-TCR binding events; parameters: species or system mouse; details: single exponential unbinding kinetics from mean dwell time
Method in brief: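 The probability that a binding event lasts 40 s was calculated assuming single-exponential unbinding at the fitted, photobleaching-corrected mean dwell time. The 40 s receptor-level threshold came from spatiotemporal correlation analysis of pMHC trajectories grouped into signaling clusters.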

[6] = test system: 5c.c7 recombinant TCR; details: 5c.c7 recombinant TCR binding to MCC pMHC; ref [9], [10]; cited from earlier work
[7] = low T102S pMHC density, cells that activated NFAT

## ANERAELIAYLTQAAKGGSC [null pMHC, reference compound]
[1]
  pMHC-TCR binding / mobility under T cell (in words): did not exhibit slowed pMHC-TCR complexes

## ANERADLIAYLKQASK [T102S pMHC]
[2]
  agonist strength (in words): weak agonist
[2]; low T102S density
  NFAT activation probability at low density: 5% and ~ 5%
[2]; low T102S density vs threshold densities
  time to NFAT translocation (comparison in words): took longer to translocate NFAT than those at threshold densities of either MCC or T102S pMHCs
[2]; threshold pMHC density
  NFAT activation probability at threshold density: 32%
[3]; low T102S density, activating cells vs cells that did not activate
  rate of dwell time accumulation (in words): indistinguishable from cells that did not active NFAT at threshold densities
[4]; low T102S pMHC density, 30-s window, cells that activated NFAT
  number of correlated pMHC tracks, activating cells: between two and nine correlated pMHC tracks
[4]; low T102S pMHC density, 30-s window, cells that did not activate NFAT
  number of correlated pMHC tracks, nonactivating cells: zero to three correlated pMHC tracks
[4]; [7]
  binding events within 2 mm and 30 s of another binding event, activating cells: 90%
  effective mean dwell time after spatiotemporal correlation (in words): could resemble long-dwelling MCC pMHC binding inputs in terms of mean dwell time
[4]; low T102S pMHC density, cells that did not activate NFAT
  binding events within the same space and time (2 mm, 30 s), nonactivating cells: 68%
[4]; threshold conditions
  number of spatiotemporally correlated tracks (comparison in words): more spatiotemporally correlated pMHC tracks than those exposed to MCC
[5]
  probability that a pMHC-TCR binding event dwells for 40 s: 0.02

## ANERADLIAYPKAATKF [K3 pMHC]
[2]
  agonist strength (in words): moderate agonist

## ANERADLIAYLKQATK [MCC pMHC, Moth cytochrome C 88–103 peptide]
[2]
  agonist strength (in words): strong agonist
[1]
  pMHC-TCR binding / mobility under T cell (in words): bimodal mobility under a T cell (cyan) and unimodal mobility on the free supported membrane; also recorded: a substantial fraction of the all pMHC under the T cell are bound as long-lived species
[1]; range covered by strong and weak agonist
  difference in affinity MCC pMHC vs T102S pMHC: fivefold
[5]
  probability that a pMHC-TCR binding event dwells for 40 s: 0.43
[6]
  mean dwell time (<τoff>), 5c.c7 TCR: 7.2 s

B1: CD80: murine costimulatory ligand CD80 (B7), recombinant, secreted, truncated ectodomain with a flexible linker and decahistidine tag (protein, UniProt Q00609 38-246, looked up)
extracellular domain: VDEQLSKSVKDKVLLPCRYNSPHEDESEDRIYWQKHDKVVLSVIAGKLKVWPEYKNRTLYDNTTYSLIILGLVLSDRGTYSCVVQKKERGTYEVKHLALVKLSIKADFSTPNITESGNPSADTKRITCFASGGFPKPRFSWLENGRELPGINTTISQDPESELYTISSQLDFNTTRNHTIKCLIKYGDAHVSEDFTWEKPPEDPPDSKN
modifications: extracellular domain flexible linker and decahistidine tag
[3]; CD80 on bilayer, 100 to 300 molecules/μm^2, cells that activated NFAT
  effect of costimulation on activation (in words): cells that activated NFAT experienced a decrease in the time to activation, accumulated binding events, and cumulative dwell time
